Data reported in paper PMC10213863 (Cell Reports Medicine, 2023).

Experiments:
NZB/W F1 mice [1] = test: Mouse NZB/W F1 model of lupus, MHV370 in food; type: in vivo
How it was run: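 NZB/W F1 mice entered at 23 weeks and were randomized into groups of 14 (mean proteinuria 0.1–0.5 mg/mL). They were dosed with test compound in food. Weight was recorded twice weekly; proteinuria weekly by quantitative protein assay (BSA standard). Serum IgG autoantibodies were measured by ELISA at 1:100 or 1:300, with DWEYS peptide for NMDAR, HRP anti-IgG (1:10′000) and TMB. Kidney IgG was stained by IHC; positive/total area was averaged over ten sections per mouse.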

NZB/W F1 mice [2] = test: NZB/W F1 model repeated at a different site, therapeutic twice-daily oral dosing; type: in vivo, mouse
How it was run: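 This repeat NZB/W F1 study had three differences. Mice were included at dipstick proteinuria score 2 (0.3–1 mg/mL), proteinuria was scored by dipstick, and test compound was given orally b.i.d. rather than in food. Kidney IgM and IgG deposits were quantified as positively stained area over total section area on ten sections per mouse, then averaged.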

mouse blood = test: Cell viability in mouse blood; type: cell-based; conditions: up to 10 μM
How it was run: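 Fresh human blood or 129/Sv mouse blood was taken into citrate and diluted 1:1 with RPMI1640. It was pre-incubated 30 min at 37°C, 5% CO2 with increasing concentrations of test compound or 0.25% v/v DMSO (final). Blood was then stimulated with TLR agonists at doses from earlier work, or with R848 (3 μM), and cytokines were quantified. Viability was checked by ATPlite luminescence.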

TLR8 = target: T1, TLR8 (Homo sapiens, UniProt Q9NR97); test: Human PBMC assay, ssRNA-induced TNF; type: cell-based
T1 sequence (Q9NR97 27-1041): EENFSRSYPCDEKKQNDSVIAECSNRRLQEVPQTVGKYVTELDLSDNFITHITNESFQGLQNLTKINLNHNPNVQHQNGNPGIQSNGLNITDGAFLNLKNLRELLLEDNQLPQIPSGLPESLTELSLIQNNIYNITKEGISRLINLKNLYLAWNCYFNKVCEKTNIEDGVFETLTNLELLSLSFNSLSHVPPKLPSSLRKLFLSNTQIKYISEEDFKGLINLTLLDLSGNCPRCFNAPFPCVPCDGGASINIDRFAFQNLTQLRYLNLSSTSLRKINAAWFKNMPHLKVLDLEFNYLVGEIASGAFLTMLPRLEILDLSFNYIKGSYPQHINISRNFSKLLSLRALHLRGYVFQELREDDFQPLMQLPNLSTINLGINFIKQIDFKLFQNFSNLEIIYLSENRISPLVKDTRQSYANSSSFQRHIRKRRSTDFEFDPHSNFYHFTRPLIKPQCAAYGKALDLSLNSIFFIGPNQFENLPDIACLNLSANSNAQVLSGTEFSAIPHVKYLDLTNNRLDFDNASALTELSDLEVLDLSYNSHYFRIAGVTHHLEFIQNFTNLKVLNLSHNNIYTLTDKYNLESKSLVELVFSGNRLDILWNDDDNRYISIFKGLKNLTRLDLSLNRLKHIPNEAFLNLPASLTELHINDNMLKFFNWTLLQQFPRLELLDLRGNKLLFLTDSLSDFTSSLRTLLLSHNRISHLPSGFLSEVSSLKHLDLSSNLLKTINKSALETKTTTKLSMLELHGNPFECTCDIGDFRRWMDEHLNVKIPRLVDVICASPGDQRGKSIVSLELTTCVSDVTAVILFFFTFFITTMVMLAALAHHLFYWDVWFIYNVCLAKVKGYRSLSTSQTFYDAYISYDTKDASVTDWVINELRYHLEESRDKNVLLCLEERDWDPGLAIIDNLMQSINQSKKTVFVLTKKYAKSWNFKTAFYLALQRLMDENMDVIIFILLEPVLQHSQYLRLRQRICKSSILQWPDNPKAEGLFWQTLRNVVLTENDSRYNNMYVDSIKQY
How it was run: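 Human PBMCs were pre-incubated 30 min with test compound, then stimulated with the respective TLR or IL-1R agonist at doses from earlier work. Cytokines in supernatants were quantified by immunoassay. Viability across the dose range was checked by CellTiter-Glo.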

TLR7 = target: T2, TLR7 (Mus musculus, UniProt P58681); type: in vivo; conditions: mice; single oral dose 5 mg/kg
T2 sequence (P58681 27-1050): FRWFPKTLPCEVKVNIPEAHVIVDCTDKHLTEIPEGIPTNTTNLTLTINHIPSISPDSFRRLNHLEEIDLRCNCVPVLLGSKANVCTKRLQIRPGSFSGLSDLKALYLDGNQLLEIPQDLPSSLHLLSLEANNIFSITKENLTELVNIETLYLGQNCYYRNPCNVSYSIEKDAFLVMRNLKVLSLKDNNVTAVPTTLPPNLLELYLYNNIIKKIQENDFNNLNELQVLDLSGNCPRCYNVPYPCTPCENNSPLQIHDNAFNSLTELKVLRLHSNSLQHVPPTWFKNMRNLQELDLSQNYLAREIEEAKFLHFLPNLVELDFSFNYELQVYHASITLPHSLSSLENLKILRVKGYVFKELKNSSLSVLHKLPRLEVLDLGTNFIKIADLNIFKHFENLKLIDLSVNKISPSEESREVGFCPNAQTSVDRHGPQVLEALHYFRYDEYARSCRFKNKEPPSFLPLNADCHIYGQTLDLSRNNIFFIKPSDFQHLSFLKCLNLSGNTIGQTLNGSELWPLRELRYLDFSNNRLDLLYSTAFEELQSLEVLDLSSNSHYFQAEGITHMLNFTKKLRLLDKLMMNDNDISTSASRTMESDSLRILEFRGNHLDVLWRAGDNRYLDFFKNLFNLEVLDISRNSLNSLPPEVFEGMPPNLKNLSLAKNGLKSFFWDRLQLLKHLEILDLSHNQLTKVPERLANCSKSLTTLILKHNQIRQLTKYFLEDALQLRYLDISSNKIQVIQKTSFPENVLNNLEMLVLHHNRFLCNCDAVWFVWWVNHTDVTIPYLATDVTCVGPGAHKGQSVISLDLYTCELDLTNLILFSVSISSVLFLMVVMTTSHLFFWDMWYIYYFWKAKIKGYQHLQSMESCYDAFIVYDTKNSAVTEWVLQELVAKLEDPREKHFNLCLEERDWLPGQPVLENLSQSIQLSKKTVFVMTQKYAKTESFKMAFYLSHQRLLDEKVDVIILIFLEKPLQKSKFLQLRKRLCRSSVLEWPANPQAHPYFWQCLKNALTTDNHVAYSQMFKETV

[3] = 0.1% MHV370 in food, kidney histology
[4] = MHV370-laced food, at termination
[5] = therapeutic b.i.d. p.o. after robust proteinuria

For `Cc1cc(N2CCc3c(c(C)nn3CC34CCC(NC(=O)[C@@H]5COCCN5)(CC3)CC4)C2)c2cnn(C)c2n1` [MHV370, (S)-N-(4-((5-(1,6-dimethyl-1H-pyrazolo[3,4-b]pyridin-4-yl)-3-methyl-4,5,6,7-tetrahydro-1H-pyrazolo[4,3-c]pyridin-1-yl)methyl)bicyclo[2.2.2]octan-1-yl)morpholine-3-carboxamide], the “inhibition of proteinuria at low dose” value (NZB/W F1 mice [1]; 0.01% MHV370 in food) was “already achieved”, the “IgG deposits in the glomeruli” value (NZB/W F1 mice [1]; [3]) was “reduced” and the glomerulopathy (NZB/W F1 mice [1]; [3]) was “reduced”. For the same molecule, the “infiltration of kidneys with CD45R+ B cells” value (NZB/W F1 mice [1]; [3]) was “reduced”, the “infiltration of kidneys with CD138+ plasma cells” value (NZB/W F1 mice [1]; [3]) was “reduced” and the proteinuria (NZB/W F1 mice [1]; MHV370-laced food) was “effectively prevented”. For the same molecule, the “blood urea nitrogen (BUN)” value (NZB/W F1 mice [1]; [4]) was “moderately reduced”, the “serum levels of CXCL13” value (NZB/W F1 mice [1]; [4]) was “significantly reduced” and the “IgG autoantibody levels against NMDAR” value (NZB/W F1 mice [1]; serum at termination) was “reduced”. The “IgG autoantibody levels against Smith (Sm)” value (NZB/W F1 mice [1]; serum at termination) was “reduced”, the “IgG autoantibody levels against ribosomal P (RiboP)” value (NZB/W F1 mice [1]; serum at termination) was “reduced” and the “serum antibodies against double-stranded DNA (dsDNA)” value (NZB/W F1 mice [1]; serum at termination) was “not reduced”. For the same molecule, the “serum antibodies against histones” value (NZB/W F1 mice [1]; serum at termination) was “not reduced”, the “IgM and IgG deposition in kidneys (histology)” value (NZB/W F1 mice [2]; therapeutic b.i.d. p.o.) was “substantially reduced” and the “proteinuria (dipstick score)” value (NZB/W F1 mice [2]; [5]) was “reduced proteinuria”. For the same molecule, the survival (NZB/W F1 mice [2]; [5]) was “increased survival”, the “effect on cell viability” value (mouse blood) was “did not show” and the IC50 (TLR8) was 70 ± 7.4 nM. The “CD69 expression on B cells, ex vivo R848 stimulation of blood” value (TLR7) was “marked inhibition of CD69 expression over a period of 8 h”.
